We go through 32 molecules from ChEMBL document CHEMBL1148785, “Second generation tetrahydroquinoline-based protein farnesyltransferase inhibitors as antimalarials” (J Med Chem, 2007).

Assay [1] has as its system Plasmodium falciparum. As to the kind of experiment: Inhibition of Plasmodium falciparum protein farnesyltransferase at 0.5 nM by scintillation proximity assay. On the technique in general: In a scintillation proximity assay essentially only radioactivity close to the scintillant gives light.
Assay [2] deals with Plasmodium falciparum. The experiment in a line: Inhibition of Plasmodium falciparum protein farnesyltransferase at 5 nM by scintillation proximity assay.
Assay [3] relates to Plasmodium falciparum. As to the kind of experiment: Inhibition of Plasmodium falciparum protein farnesyltransferase at 50 nM by scintillation proximity assay.
Assay [4] concerns Plasmodium falciparum. The experiment in a line: Antimalarial activity against Plasmodium falciparum K1. In kind it is functional. The conditions noted are these: Plasmodium falciparum, K1; read-out: ED50 (the source's name). The gist of the method:
(§1)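 Asynchronous culture in type A+ erythrocytes at 0.5% parasitemia and 0.5% hematocrit, grown in RPMI-1640 with 20% heat-inactivated human A+ plasma. Compound was serially diluted from a top final 5 µM, with DMSO vehicle as 100% growth. Plates ran 48 h at 37 °C under 5% CO2/5% O2/90% N2, then [3H]-hypoxanthine (0.3 µCi) for 24 h. Filter-harvested counts were corrected for the uninfected-RBC background. ED50 by linear regression; duplicates averaged.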

Assay [5] relates to Plasmodium falciparum. The experiment in a line: Antimalarial activity against Plasmodium falciparum 3D7. In kind it is functional. The conditions noted are these: Plasmodium falciparum, 3D7; read-out: ED50 (the source's name). The gist of the method: as §1

pEC50: −log10 of the molar value. Some results are limits rather than exact numbers.

Broadly, the inhibition is the share of the control response that was lost under treatment. Low readings indicate a response near the control, high ones a response far below the control.

For the molecule `Cn1cncc1CN1CC(N(CC2CCN(C(=O)N3CCCC3)CC2)S(=O)(=O)c2ccccn2)Cc2cc(C#N)ccc21` (stereo not given), the inhibition in the assay with Plasmodium falciparum [1] was found to be 91%; in the assay with Plasmodium falciparum [2], 31%; with Plasmodium falciparum [3], 99%. The pEC50 with Plasmodium falciparum [4] was 7.19; with Plasmodium falciparum [5] it was 7.46.
On to `Cn1cnc(S(=O)(=O)N(Cc2ncoc2-c2ccccc2)C2Cc3cc(C#N)ccc3N(Cc3cncn3C)C2)c1` (stereo not given), for which the inhibition with Plasmodium falciparum [1] was found to be 0%; with Plasmodium falciparum [2] it was 20%; with Plasmodium falciparum [3], 92%. For the same molecule, the pEC50 in the assay with Plasmodium falciparum [4] is 6.05; in the assay with Plasmodium falciparum [5] it was 6.31.
The like results for `Cn1cnc(CN2CC(N(CC(=O)NC(C)(C)C)S(=O)(=O)c3cn(C)cn3)Cc3cc(-c4ccccc4)ccc32)c1` (stereo not given) were, in that order, 23%, 73%, 97%, 6.40 and 6.42.
Take `COC(=O)N1CCC(CN(C2Cc3cc(C#N)ccc3N(Cc3cncn3C)C2)S(=O)(=O)C2CC2)CC1` (stereo not given): the inhibition with Plasmodium falciparum [1] was found to be 0%; in the assay on Plasmodium falciparum [2], 3%; with Plasmodium falciparum [3], 37%. Besides, the pEC50 in the assay on Plasmodium falciparum [4] was 5.40; in the assay on Plasmodium falciparum [5] it was less than 5.30.
The like results for `Cn1cncc1CN1CC(N(CC(=O)O)S(=O)(=O)c2ccccn2)Cc2cc(C#N)ccc21` (stereo not given) were, in that order, 6%, 33%, 81%, 5.59 and 5.68.
For `Cn1cc(S(=O)(=O)N(Cc2ccc(S(C)(=O)=O)cc2)C2Cc3cc(C#N)ccc3N(Cc3cncn3C)C2)cn1` (stereo not given), the inhibition in the assay on Plasmodium falciparum [1] turned out to be 36%; in the assay with Plasmodium falciparum [2], 88%; in the assay on Plasmodium falciparum [3], 97%. Moreover, the pEC50 is 7.22 in the assay with Plasmodium falciparum [4] and 7.12 with Plasmodium falciparum [5].
For `Cn1cnc(CN2CC(N(CCn3cccc3)S(=O)(=O)c3cn(C)cn3)Cc3cc(-c4ccccc4)ccc32)c1` (stereo not given), in that order: 0%, 38%, 90%, 6.82 and 6.34.
Consider `CC(=O)Nc1nc(C)c(S(=O)(=O)N(CC(=O)NC(C)(C)C)C2Cc3cc(C#N)ccc3N(Cc3cncn3C)C2)s1` (stereo not given), for which the results for the inhibition in the assay on Plasmodium falciparum [1], in the assay on Plasmodium falciparum [2] and with Plasmodium falciparum [3] were 5%, 2% and 11%, respectively. For the same molecule, the pEC50 in the assay with Plasmodium falciparum [4] and in the assay with Plasmodium falciparum [5] was less than 5.30 in each case.
Regarding `COC(=O)N1CCC(CN(C2Cc3cc(C#N)ccc3N(Cc3cncn3C)C2)S(=O)(=O)c2cc(C)cs2)CC1` (stereo not given), the inhibition in the assay with Plasmodium falciparum [1] was 25%; with Plasmodium falciparum [2], 86%; in the assay on Plasmodium falciparum [3], 99%. The pEC50 with Plasmodium falciparum [4] was 6.85; in the assay with Plasmodium falciparum [5], 7.21.
For `C=C(C)C(=O)N1CCC(CN(C2Cc3cc(C#N)ccc3N(Cc3cncn3C)C2)S(=O)(=O)c2ccccn2)CC1` (stereo not given), in that order: 92%, 31%, 100%, 7.22 and 7.30.
Turning to `COC(=O)N1CCC(CN(C2Cc3cc(C#N)ccc3N(Cc3cncn3C)C2)S(=O)(=O)c2ccc3c(c2)OCCCO3)CC1` (stereo not given), the inhibition is 24% in the assay with Plasmodium falciparum [1], 81% in the assay on Plasmodium falciparum [2] and 99% in the assay on Plasmodium falciparum [3]. The pEC50 with Plasmodium falciparum [4] is 6.98; in the assay with Plasmodium falciparum [5], 6.86.
The like results for `Cn1cnc(S(=O)(=O)N(Cc2ccc(-n3cccc3)cc2)C2Cc3cc(C#N)ccc3N(Cc3cncn3C)C2)c1` (stereo not given) were, in that order, 9%, 90%, 99%, 7.19 and 7.17.
For `COC(=O)N1CCC(CN(C2Cc3cc(C#N)ccc3N(Cc3cncn3C)C2)S(=O)(=O)c2ccc(C(=O)O)o2)CC1` (stereo not given), in that order: 5%, 49%, 89%, 6.17 and less than 5.30.
Regarding `Cn1cncc1CN1CC(N(Cc2ccccc2F)C(=O)C2CC2)Cc2cc(C#N)ccc21` (stereo not given), the inhibition was 0% with Plasmodium falciparum [1], 0% in the assay with Plasmodium falciparum [2] and 33% in the assay on Plasmodium falciparum [3]. Moreover, the pEC50 with Plasmodium falciparum [4] was 5.70; in the assay with Plasmodium falciparum [5], 6.02.
On to `Cn1cnc(S(=O)(=O)N(Cc2cccc3nsnc23)C2Cc3cc(C#N)ccc3N(Cc3cncn3C)C2)c1` (stereo not given), for which the results for the inhibition in the assay with Plasmodium falciparum [1], with Plasmodium falciparum [2] and in the assay with Plasmodium falciparum [3] were 18%, 94% and 99%, respectively. For the same molecule, the pEC50 is 6.64 in the assay on Plasmodium falciparum [4] and 7.22 in the assay on Plasmodium falciparum [5].
The like results for `Cn1cncc1CN1CC(N(CCn2ccnc2)S(=O)(=O)c2ccccn2)Cc2cc(C#N)ccc21` (stereo not given) were, in that order, 67%, 91%, 95%, 7.80 and 7.92.
With `COC(=O)N1CCC(CN(C2Cc3cc(C#N)ccc3N(Cc3cncn3C)C2)S(=O)(=O)c2cccc3nonc23)CC1` (stereo not given), the inhibition in the assay on Plasmodium falciparum [1] is 31%; in the assay on Plasmodium falciparum [2], 89%; with Plasmodium falciparum [3], 99%. Moreover, the results for the pEC50 in the assay with Plasmodium falciparum [4] and in the assay with Plasmodium falciparum [5] were 7.00 and 6.87, respectively.
For the molecule `Cn1cnc(S(=O)(=O)N(CCN)C2Cc3cc(C#N)ccc3N(Cc3cncn3C)C2)c1` (stereo not given), the inhibition in the assay with Plasmodium falciparum [1] was 0%; with Plasmodium falciparum [2] it was 15%; in the assay with Plasmodium falciparum [3], 72%. In addition, the pEC50 in the assay on Plasmodium falciparum [4] and in the assay on Plasmodium falciparum [5] was less than 5.30 in each case.
Regarding `COC(=O)N1CCC(CN(C2Cc3cc(C#N)ccc3N(S(=O)(=O)c3cncn3C)C2)S(=O)(=O)c2ccccn2)CC1` (stereo not given), the inhibition in the assay on Plasmodium falciparum [1], with Plasmodium falciparum [2] and in the assay with Plasmodium falciparum [3] was 0% in each case. The results for the pEC50 in the assay with Plasmodium falciparum [4] and with Plasmodium falciparum [5] were 5.49 and less than 5.30, respectively.
For `COC(=O)N1CCC(CN(C2Cc3cc(C#N)ccc3N(Cc3cccnc3)C2)S(=O)(=O)c2ccccn2)CC1` (stereo not given), the inhibition was determined as 3% in the assay with Plasmodium falciparum [1], 12% with Plasmodium falciparum [2] and 35% in the assay with Plasmodium falciparum [3]. Moreover, the results for the pEC50 with Plasmodium falciparum [4] and with Plasmodium falciparum [5] were 5.52 and 5.47, respectively.
For the molecule `CCS(=O)(=O)N1CCC(CN(C2Cc3cc(C#N)ccc3N(Cc3cncn3C)C2)S(=O)(=O)c2ccccn2)CC1` (stereo not given), the figures for the inhibition in the assay with Plasmodium falciparum [1], in the assay with Plasmodium falciparum [2] and with Plasmodium falciparum [3] were 94%, 56% and 98%, respectively. Further, the values for the pEC50 with Plasmodium falciparum [4] and in the assay with Plasmodium falciparum [5] were 7.26 and 7.12, respectively.
Consider `COC(=O)N1CCC(CN(C2Cc3cc(C#N)ccc3N(Cc3cncn3C)C2)S(=O)(=O)c2ccc(NC(C)=O)cc2)CC1` (stereo not given), for which the inhibition worked out at 0% in the assay on Plasmodium falciparum [1], 6% in the assay with Plasmodium falciparum [2] and 65% in the assay on Plasmodium falciparum [3]. In addition, the pEC50 in the assay on Plasmodium falciparum [4] is 5.70; with Plasmodium falciparum [5] it was 5.74.
For `COC(=O)N(C)CCCN(C1Cc2cc(C#N)ccc2N(Cc2cncn2C)C1)S(=O)(=O)c1ccccn1` (stereo not given), in that order: 6%, 68%, 95%, 7.35 and 7.74.
The like results for `CCS(=O)(=O)N(Cc1ccccc1F)C1Cc2cc(C#N)ccc2N(Cc2cncn2C)C1` (stereo not given) were, in that order, 0%, 11%, 61%, 5.68 and 6.09.
Consider `Cn1cnc(S(=O)(=O)N(CCCCN2C(=O)c3ccccc3C2=O)C2Cc3cc(C#N)ccc3N(Cc3cncn3C)C2)c1` (stereo not given), for which the inhibition in the assay on Plasmodium falciparum [1] was 90%; in the assay with Plasmodium falciparum [2] it was 96%; with Plasmodium falciparum [3], 97%. For the same molecule, the pEC50 with Plasmodium falciparum [4] is 6.89; in the assay on Plasmodium falciparum [5], 7.40.
For `Cn1cnc(S(=O)(=O)N(CCc2ccccc2)C2Cc3cc(C#N)ccc3N(Cc3cncn3C)C2)c1` (stereo not given), in that order: 82%, 96%, 97%, 8.00 and 8.05.
The like results for `Cn1cncc1CN1CC(N(CC2CCN(C(=O)N3CCCCC3)CC2)S(=O)(=O)c2ccccn2)Cc2cc(C#N)ccc21` (stereo not given) were, in that order, 62%, 14%, 94%, 6.70 and 6.85.
`Cn1cnc(CN2CC(N(CC(=O)NC(C)(C)C)S(C)(=O)=O)Cc3cc(-c4ccccc4)ccc32)c1` (stereo not given): the inhibition in the assay on Plasmodium falciparum [1] stood at 0%; in the assay with Plasmodium falciparum [2], 0%; in the assay with Plasmodium falciparum [3], 2%. The pEC50 with Plasmodium falciparum [4] and in the assay on Plasmodium falciparum [5] was less than 5.30 each time.
Turning to `Cn1cncc1CN1CC(N(Cc2ccc(F)cc2)S(=O)(=O)c2ccccn2)Cc2cc(C#N)ccc21` (stereo not given), the inhibition in the assay on Plasmodium falciparum [1] worked out at 11%; in the assay with Plasmodium falciparum [2], 50%; in the assay with Plasmodium falciparum [3] it was 91%. The pEC50 in the assay on Plasmodium falciparum [4] is 5.60; in the assay on Plasmodium falciparum [5] it was 6.37.
For `C=C(Br)CN(C1Cc2cc(-c3ccccc3)ccc2N(Cc2cncn2C)C1)S(=O)(=O)c1cn(C)cn1` (stereo not given), in that order: 21%, 89%, 97%, 6.44 and 6.42.
The like results for `COC(=O)c1ccsc1S(=O)(=O)N(CC1CCN(C(=O)OC)CC1)C1Cc2cc(C#N)ccc2N(Cc2cncn2C)C1` (stereo not given) were, in that order, 10%, 61%, 92%, 5.72 and 5.64.
The like results for `Cn1cnc(S(=O)(=O)N(CCc2ccccc2C(F)(F)F)C2Cc3cc(C#N)ccc3N(Cc3cncn3C)C2)c1` (stereo not given) were, in that order, 8%, 82%, 99%, 7.15 and 7.19.
